Test results published in ChEMBL document CHEMBL1124365, “3-Quaternary ammonium 1-carba-1-dethiacephems” (J Med Chem, 1989).
≈ marks a conversion by molar mass, not a printed value.

Tests used:
Escherichia coli [1] = test: Minimal inhibitory activity against the Escherichia coli (EC14); assay type: functional
Outline: (§1)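 Agar dilution: compounds diluted in 0.1 M phosphate buffer pH 7.0, incorporated into Mueller-Hinton agar with 1% Bacto-Supplement C at 50 °C. Overnight cultures diluted to ~1×10^4 cells/µL, 1 µL spotted onto plates; incubated overnight at 35 °C in ambient air. MIC = lowest concentration preventing visible growth.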

Escherichia coli [2] = test: Minimal inhibitory activity against the E. coli(TEM beta lactamase containing); assay type: functional; outline: as §1
Enterobacter cloacae [3] = test: Minimal inhibitory activity against the Enterobacter cloacae (265A beta lactamase containing); assay type: functional; outline: as §1
Enterobacter cloacae [4] = test: Minimal inhibitory activity against the Enterobacter cloacae (EB5); assay type: functional; outline: as §1
Haemophilus influenzae = test: Minimal inhibitory activity against the Haemophilus influenzae (C.L); assay type: functional; outline: as §1
Klebsiella [5] = test: Minimal inhibitory activity against the Klebsiella(KAE beta lactamase containing); assay type: functional; outline: as §1
Klebsiella [6] = test: Minimal inhibitory activity against the Klebsiella (X26); assay type: functional; outline: as §1
Morganella morganii = test: Minimal inhibitory activity against the Proteus morganii (PR15); assay type: functional; outline: as §1
Pseudomonas aeruginosa = test: Minimal inhibitory activity against the Pseudomonas aeruginosa (X528); assay type: functional; outline: as §1
Providencia rettgeri = test: Minimal inhibitory activity against the Proteus rettgeri (C24); assay type: functional; outline: as §1
Salmonella = test: Minimal inhibitory activity against the Salmonella (X514); assay type: functional; outline: as §1
[7] = tested on: Staphylococcus epidermidis; test: Minimal inhibitory activity against the Staphylococcus epidermidis (222); assay type: functional; outline: as §1
Staphylococcus aureus = test: Minimal inhibitory activity against the Staphylococcus aureus (X1.1); assay type: functional; outline: as §1
Streptococcus pneumoniae = test: Minimal inhibitory activity against the Streptococcus pneumoniae (PARK); assay type: functional; outline: as §1
Streptococcus pyogenes = test: Minimal inhibitory activity against the Streptococcus pyogenes (C203); assay type: functional; outline: as §1
[8] = Half-life was evaluated for pharmacokinetic data in rats.; assay type: ADME, organism-based; details: rat, in vivo
Outline: (§2)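 Male Sprague-Dawley rats given 20 mg/kg IV in saline via indwelling jugular vein cannula; serial blood sampling through cannula, plasma and urine collected over 4 h. Drug levels by agar well diffusion bioassay with E. coli ATCC 4157 (detection limit ≤0.80 μg/mL). Half-life = 0.693/β from terminal plasma slope; urinary recovery as percent of administered dose.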

Rattus norvegicus = organism: Rattus norvegicus; test: Urinary recovery was evaluated for pharmacokinetic data in rats; assay type: organism-based; details: Urine; outline: as §2
[9] = Half-life was evaluated for pharmacokinetic data in rats; assay type: ADME, organism-based; details: rat, in vivo
Outline: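 Male Sprague-Dawley rats, single 20 mg/kg intravenous dose in saline via indwelling jugular vein cannula; serial blood sampling from the same cannula over 4 h. Plasma levels measured by agar well diffusion bioassay with E. coli ATCC 4157 (detection limit ≤0.80 µg/mL). Half-life calculated as 0.693/β, β being the terminal slope of the plasma concentration–time curve.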

Enterobacter cloacae [10] = test: Truncation of the zone of inhibition was graded for Enterobacter cloacae EB17 on a 30 ug disk of test compound; assay type: functional
Outline: (§3)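 Cefoxitin disk approximation: Mueller-Hinton agar swab-inoculated with ~1×10^8 cells/mL of inducible Enterobacter strains; 30 µg test-compound disks plus 30 µg cefoxitin disks placed ~15 mm from their edge. Overnight at 35 °C in ambient air; truncation of inhibition zone on cefoxitin-proximal side graded as a measure of induced β-lactamase effect.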

Enterobacter cloacae [11] = test: Truncation of the zone of inhibition was graded for Enterobacter cloacae EB5 on a 30 ug disk of test compound; assay type: functional; outline: as §3
Enterobacter cloacae [12] = test: Truncation of the zone of inhibition was graded for Enterobacter cloacae EB57 on a 30 ug disk of test compound; assay type: functional; outline: as §3

SMILES	MIC (Escherichia coli [1]) [µg/mL]	MIC (Escherichia coli [2]) [µg/mL]	MIC (Enterobacter cloacae [3]) [µg/mL]	MIC (Enterobacter cloacae [4]) [µg/mL]	MIC (Haemophilus influenzae) [µg/mL]	MIC (Klebsiella [5]) [µg/mL]	MIC (Klebsiella [6]) [µg/mL]	MIC (Morganella morganii) [µg/mL]	MIC (Pseudomonas aeruginosa) [µg/mL]	MIC (Providencia rettgeri) [µg/mL]	MIC (Salmonella) [µg/mL]	MIC [7] [µg/mL]	MIC (Staphylococcus aureus) [µg/mL]	MIC (Streptococcus pneumoniae) [µg/mL]	MIC (Streptococcus pyogenes) [µg/mL]	Recovery (Rattus norvegicus) [%]	also measured
CO/N=C(\C(=O)N[C@@H]1C(=O)N2C(C(=O)[O-])=C([n+]3cccc4c3CCC4)CC[C@H]12)c1csc(N)n1	0.06 (≈ 0.124 µM)	0.5 (≈ 1.04 µM)	1 (≈ 2.07 µM)	0.125 (≈ 0.259 µM)	0.5 (≈ 1.04 µM)	8 (≈ 16.6 µM)	0.03 (≈ 0.0622 µM)	0.25 (≈ 0.518 µM)	128 (≈ 265 µM)	0.5 (≈ 1.04 µM)	0.03 (≈ 0.0622 µM)	4 (≈ 8.29 µM)	2 (≈ 4.14 µM)	0.03 (≈ 0.0622 µM)	0.03 (≈ 0.0622 µM)	82.3	half-life [8]: 20.1 min
CO/N=C(\C(=O)N[C@@H]1C(=O)N2C(C(=O)[O-])=C(C[n+]3ccccc3)CC[C@H]12)c1csc(N)n1																87.9	half-life [9]: 22.9 min; Zone diameter (Enterobacter cloacae [10]): 35 mm; Zone diameter (Enterobacter cloacae [11]): 26 mm; Zone diameter (Enterobacter cloacae [12]): 26 mm
CO/N=C(\C(=O)N[C@@H]1C(=O)N2C(C(=O)[O-])=C([n+]3cccc4c3CCCC4)CC[C@H]12)c1csc(N)n1	0.125 (≈ 0.252 µM)	1 (≈ 2.01 µM)	2 (≈ 4.03 µM)	0.25 (≈ 0.503 µM)	0.5 (≈ 1.01 µM)	16 (≈ 32.2 µM)	0.125 (≈ 0.252 µM)	1 (≈ 2.01 µM)	128 (≈ 258 µM)	4 (≈ 8.06 µM)	0.125 (≈ 0.252 µM)	8 (≈ 16.1 µM)	2 (≈ 4.03 µM)	0.06 (≈ 0.121 µM)	0.06 (≈ 0.121 µM)		

Second part, led by results:

MIC (Escherichia coli [1]) [µg/mL]	MIC (Escherichia coli [2]) [µg/mL]	MIC (Enterobacter cloacae [3]) [µg/mL]	MIC (Enterobacter cloacae [4]) [µg/mL]	MIC (Haemophilus influenzae) [µg/mL]	MIC (Klebsiella [5]) [µg/mL]	MIC (Klebsiella [6]) [µg/mL]	MIC (Morganella morganii) [µg/mL]	MIC (Pseudomonas aeruginosa) [µg/mL]	MIC (Providencia rettgeri) [µg/mL]	MIC (Salmonella) [µg/mL]	MIC [7] [µg/mL]	MIC (Staphylococcus aureus) [µg/mL]	MIC (Streptococcus pneumoniae) [µg/mL]	MIC (Streptococcus pyogenes) [µg/mL]	SMILES	Recovery (Rattus norvegicus) [%]	also measured
2 (≈ 3.66 µM)	1 (≈ 1.83 µM)	8 (≈ 14.6 µM)	4 (≈ 7.32 µM)	0.125 (≈ 0.229 µM)	128 (≈ 234 µM)	0.06 (≈ 0.11 µM)	2 (≈ 3.66 µM)	128 (≈ 234 µM)	8 (≈ 14.6 µM)	1 (≈ 1.83 µM)	2 (≈ 3.66 µM)	1 (≈ 1.83 µM)	0.015 (≈ 0.0274 µM)	0.03 (≈ 0.0549 µM)	Cc1cc[n+](C2=C(C(=O)[O-])N3C(=O)[C@@H](NC(=O)/C(=N\OCc4ccccc4)c4csc(N)n4)[C@H]3CC2)cc1C		
0.125 (≈ 0.266 µM)	0.125 (≈ 0.266 µM)	1 (≈ 2.13 µM)	0.25 (≈ 0.531 µM)	0.5 (≈ 1.06 µM)	2 (≈ 4.25 µM)	0.125 (≈ 0.266 µM)	0.25 (≈ 0.531 µM)	128 (≈ 272 µM)	0.25 (≈ 0.531 µM)	0.125 (≈ 0.266 µM)	8 (≈ 17 µM)	4 (≈ 8.5 µM)	0.06 (≈ 0.128 µM)	0.03 (≈ 0.0638 µM)	CO/N=C(\C(=O)N[C@@H]1C(=O)N2C(C(=O)[O-])=C([n+]3cc(C)ccc3C)CC[C@H]12)c1csc(N)n1		
